Measured values: ChEMBL document CHEMBL1770143, “Biological evaluation of 3'-O-alkylated analogs of salacinol, the role of hydrophobic alkyl group at 3' position in the side chain on the α-glucosidase inhibitory activity” (Bioorg Med Chem Lett, 2011)

What was measured:
[1] = target: T1, Sucrase-isomaltase, intestinal (Rattus norvegicus, UniProt P23739); test: Competitive inhibition of rat intestinal sucrase
[2] = target: T1, Sucrase-isomaltase, intestinal; test: Competitive inhibition of rat intestinal isomaltase
[3] = target: T1, Sucrase-isomaltase, intestinal; test: Inhibition of rat small intestinal isomaltase after 30 mins by glucose-oxidase method
Summary of the method: (§1)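 Enzyme source was rat small-intestinal brush border membrane vesicles suspended in 0.1 M maleate buffer, pH 6.0. Substrate solutions, prior to mixing, were maltose 74 mM (maltase), sucrose 74 mM (sucrase) and isomaltose 7.4 mM (isomaltase). Substrate, inhibitor and enzyme were incubated at 37 °C for 30 min, then stopped by 2 min boiling. Released glucose was measured by glucose oxidase. Final DMSO was 2.5%.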

[4] = target: T1, Sucrase-isomaltase, intestinal; test: Inhibition of rat small intestinal sucrase after 30 mins by glucose-oxidase method; summary of the method: as §1

T1 sequence (P23739 1-1013 limits assumed): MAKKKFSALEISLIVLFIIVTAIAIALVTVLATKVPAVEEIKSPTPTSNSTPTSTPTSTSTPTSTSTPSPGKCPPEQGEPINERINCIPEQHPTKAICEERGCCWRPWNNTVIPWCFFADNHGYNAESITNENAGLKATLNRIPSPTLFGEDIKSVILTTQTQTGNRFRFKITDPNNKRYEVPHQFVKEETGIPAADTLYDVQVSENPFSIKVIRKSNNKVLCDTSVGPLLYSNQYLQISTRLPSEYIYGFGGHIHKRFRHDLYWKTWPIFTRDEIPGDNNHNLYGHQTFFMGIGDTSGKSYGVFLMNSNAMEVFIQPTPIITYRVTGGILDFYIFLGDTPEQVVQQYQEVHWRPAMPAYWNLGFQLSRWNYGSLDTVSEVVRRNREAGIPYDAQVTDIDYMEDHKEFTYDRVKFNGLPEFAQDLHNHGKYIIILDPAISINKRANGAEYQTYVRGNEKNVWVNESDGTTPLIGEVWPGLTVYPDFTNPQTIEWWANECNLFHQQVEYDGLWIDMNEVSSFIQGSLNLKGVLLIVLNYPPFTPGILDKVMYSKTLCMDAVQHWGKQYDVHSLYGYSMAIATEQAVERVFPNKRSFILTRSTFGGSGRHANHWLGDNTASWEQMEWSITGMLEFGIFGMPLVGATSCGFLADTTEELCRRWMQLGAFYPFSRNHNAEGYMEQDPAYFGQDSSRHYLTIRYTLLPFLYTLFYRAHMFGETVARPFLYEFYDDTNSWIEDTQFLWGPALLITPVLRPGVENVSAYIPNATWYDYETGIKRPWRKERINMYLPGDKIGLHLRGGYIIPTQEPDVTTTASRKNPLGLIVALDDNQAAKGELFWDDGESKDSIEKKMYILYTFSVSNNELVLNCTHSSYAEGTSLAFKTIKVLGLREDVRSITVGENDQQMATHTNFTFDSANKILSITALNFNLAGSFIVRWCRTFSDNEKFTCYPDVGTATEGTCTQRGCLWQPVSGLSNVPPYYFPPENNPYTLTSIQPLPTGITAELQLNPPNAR
T1 sequence (P23739 1014-1841 limits assumed): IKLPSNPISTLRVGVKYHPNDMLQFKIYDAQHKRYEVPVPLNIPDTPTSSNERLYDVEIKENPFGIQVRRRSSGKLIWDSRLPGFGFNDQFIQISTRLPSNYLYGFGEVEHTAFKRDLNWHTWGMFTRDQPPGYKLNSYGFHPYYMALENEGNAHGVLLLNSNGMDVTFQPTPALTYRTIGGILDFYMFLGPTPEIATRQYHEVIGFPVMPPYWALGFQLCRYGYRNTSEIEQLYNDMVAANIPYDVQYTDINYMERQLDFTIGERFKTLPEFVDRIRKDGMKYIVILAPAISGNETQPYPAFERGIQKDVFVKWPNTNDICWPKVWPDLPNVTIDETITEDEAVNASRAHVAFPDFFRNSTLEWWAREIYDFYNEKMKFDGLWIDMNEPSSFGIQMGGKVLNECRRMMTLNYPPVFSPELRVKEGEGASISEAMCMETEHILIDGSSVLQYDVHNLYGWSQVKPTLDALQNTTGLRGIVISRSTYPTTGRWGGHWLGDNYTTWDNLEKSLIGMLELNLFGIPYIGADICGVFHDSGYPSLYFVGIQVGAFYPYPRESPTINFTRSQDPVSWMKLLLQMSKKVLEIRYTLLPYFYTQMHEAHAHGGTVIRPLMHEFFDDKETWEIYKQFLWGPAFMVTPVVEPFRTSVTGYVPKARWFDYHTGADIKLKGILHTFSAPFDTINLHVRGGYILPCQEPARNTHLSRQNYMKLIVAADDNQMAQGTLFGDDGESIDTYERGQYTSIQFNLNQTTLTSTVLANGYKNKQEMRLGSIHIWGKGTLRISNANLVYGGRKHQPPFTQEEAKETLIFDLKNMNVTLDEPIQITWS

O=S(=O)([O-])O[C@@H](CO)[C@H](O)C[S@+]1C[C@@H](O)[C@H](O)[C@H]1CO [SALACINOL]
Ki [1]: 957 nM
Ki [2]: 1410 nM

CCO[C@@H](CO)[C@H](O)C[S+]1C[C@@H](O)[C@H](O)[C@H]1CO (single isomer, unassigned)
IC50 [3]: 270 nM
IC50 [4]: 120 nM

OC[C@H](OCc1ccccc1)[C@H](O)C[S+]1C[C@@H](O)[C@H](O)[C@H]1CO (single isomer, unassigned)
IC50 [4]: 320 nM

CCCCCCCCCCCCCO[C@@H](CO)[C@H](O)C[S+]1C[C@@H](O)[C@H](O)[C@H]1CO (single isomer, unassigned)
IC50 [3]: 950 nM
IC50 [4]: 1300 nM

CO[C@@H](CO)[C@H](O)C[S+]1C[C@@H](O)[C@H](O)[C@H]1CO (single isomer, unassigned)
IC50 [3]: 390 nM
IC50 [4]: 460 nM
